Source: PubChem BioAssay
Hits are enriched below; roughly 3% of the tested compounds scored in any of these assays.
SENP8 block-1 = human SENP8 protease inhibitors, primary screen, biochemical, fluorescence, Nedd8 protein substrate, uHTS; Sentrin-specific protease 8 (Homo sapiens), Q96LD8; recombinant SENP8; inhibition, % at 20 µM; 0.64% of 360,000 active; AID 602440, 2012; in the data active = inhibition mostly above about 40%, no sharp cut-off; inactive = mostly below about 27%
Target sequence (Q96LD8 whole entry, looked up): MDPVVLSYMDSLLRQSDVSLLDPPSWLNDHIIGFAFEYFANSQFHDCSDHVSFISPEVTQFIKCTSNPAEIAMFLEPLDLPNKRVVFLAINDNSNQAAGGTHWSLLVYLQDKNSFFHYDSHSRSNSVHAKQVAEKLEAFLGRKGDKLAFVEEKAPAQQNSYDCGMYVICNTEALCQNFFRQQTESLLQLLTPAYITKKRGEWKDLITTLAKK
UBC13 polyUb = UBC13 polyubiquitin chain formation inhibitors, primary screen, biochemical, TR-FRET, uHTS; 0.47% of 330,000 active; Ubiquitin-conjugating enzyme E2 N (Homo sapiens), P61088; inhibition, % at 20 µM; in the data active = inhibition above about 45%, passing the limit was not always enough
Apaf1 inhib = inhibitors of human Apaf-1 apoptosome, primary screen, biochemical, DEVD-Rh110 fluorescence, uHTS | reconstituted apoptosome caspase-3 activity | inhibition, % at 20 µM | 0.71% of 330,000 active | AID 489030, 2010; active = inhibition of at least 40% at 20 µM;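 also: plate controls were DMSO wells for no effect and DEVD-CHO caspase inhibitor wells for full effect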
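Material: biochemical Apaf-1 apoptosome reconstitution. Medium: Hepes buffer, pH 7.5. Also added: cytochrome c activation, bis-DEVD rhodamine 110 substrate. Timing: 30 min compound preincubation, 50 min activation, room temperature. Measured by: rhodamine 110 fluorescence at Ex 480/Em 540 nm.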
SENP7 inh = SENP7 protease inhibitors, primary screen, biochemical, luminescence, uHTS. Sentrin-specific protease 7 (Homo sapiens), Q9BQF6. recombinant SENP7, Z-RLRGG-aminoluciferin luminescence, 40 min. inhibition, % at 5 µM. 1.5% of 330,000 active;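 active = inhibition above about 50% at the single test dose, limit read from the data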;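 also: plate controls were DMSO with enzyme for no effect and no enzyme buffer wells for full effect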
Target sequence (Q9BQF6 706-1050 limits assumed): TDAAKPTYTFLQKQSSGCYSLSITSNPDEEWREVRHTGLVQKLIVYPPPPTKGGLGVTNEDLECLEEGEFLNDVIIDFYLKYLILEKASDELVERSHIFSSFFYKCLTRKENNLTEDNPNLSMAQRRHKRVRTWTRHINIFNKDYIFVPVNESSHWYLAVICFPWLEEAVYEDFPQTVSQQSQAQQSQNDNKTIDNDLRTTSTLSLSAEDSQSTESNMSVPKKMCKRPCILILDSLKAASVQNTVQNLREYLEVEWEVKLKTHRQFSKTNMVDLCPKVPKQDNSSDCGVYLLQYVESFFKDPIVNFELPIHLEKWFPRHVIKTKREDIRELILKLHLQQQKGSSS
SENP6 block = SENP6 protease inhibitors, primary screen, biochemical, luminescence, uHTS. Sentrin-specific protease 6 (Homo sapiens), Q9GZR1. Recombinant SENP6 catalytic domain, aminoluciferin luminescence. 1.8% of 330,000 active. inhibition, % at 10 µM;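 active = inhibition above about 50% at the single tested dose, limit read from the data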;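 also: plate controls were DMSO wells with enzyme for no effect and DMSO wells lacking enzyme for full effect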
SENP8 block-2 = SENP8 protease inhibitors, primary screen, biochemical, luminescence | 1.2% of 330,000 active | Sentrin-specific protease 8 (Homo sapiens), Q96LD8 | purified SENP8, Z-RLRGG-aminoluciferin cleavage | inhibition, % at 10 µM; in the data active = inhibition above about 50%
Casp3 UBC13 ctr = CASP3 inhibitor validation, counterassay for project on UBE2N polyubiquitination blockers, biochemical, one dose; Recombinant caspase-3, Caspase-Glo 3/7 luminescence, 60 min; shares compounds with UBC13 polyUb; inhibition, % at 20 µM; AID 488856, 2010; 4% of 1,400 active;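 active = mean inhibition across replicates above about 26%, limit read from the data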;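 also: plate controls were DMSO with caspase-3 for no effect and DMSO wells lacking enzyme for full effect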
UBC13 confirm = UBC13 polyubiquitination inhibitors, single-point retest, confirmation, biochemical, TR-FRET, single concentration; shares compounds with UBC13 polyUb; inhibition, % at 10 µM; 68% of 1,400 active; in the data active = inhibition above about 45%
Apaf-1 inh conf2 = Apaf-1 inhibitors, single-dose retest, confirmation, biochemical, fluorescence, DEVD-Rh110, 20 µM; shares compounds with Apaf1 inhib; 25% of 1,800 active; inhibition, % at 20 µM; reconstituted apoptosome, caspase-3 DEVD-Rh110 fluorescence; AID 504614, 2011;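 active = mean inhibition of at least 40% at 20 µM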;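 also: plate controls were DMSO wells for no effect and DEVD-CHO caspase inhibitor control wells for full effect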
Rh110 interf inh = Rh110 fluorescence interference by putative Apaf-1 inhibitors, confirmation, artefact control for Apaf-1 inhibitor project, biochemical, 20 µM; shares compounds with Apaf1 inhib; quenched caspase reaction; activation (fluorescence interference), % at 20 µM; 1,800 tested, under 10 active;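 active = signal rise of 40% or more at 20 µM, treated as a fluorescence artifact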
* marks the source's active call; other numbers are inactive results.

Results for C[C@H](O)[C@@H]1CN2CCc3c([nH]c4ccc(-c5ccc6c(c5)OCO6)cc34)[C@@H]2C[C@@H]1N(C)C(=O)Nc1cc(Cl)cc(Cl)c1 ?
SENP8 block-1: -49

How did COC(=O)C1=C(C)N(Cc2ccccc2)C(=NCCc2cccnc2)N[C@H]1c1ccc(Br)cc1 do in these assays?
SENP8 block-1: 9; UBC13 polyUb: 48*; Apaf1 inhib: 51*; SENP7 inh: -13; SENP6 block: -24; SENP8 block-2: -4; Casp3 UBC13 ctr: -2; UBC13 confirm: 31; Apaf-1 inh conf2: 11; Rh110 interf inh: 0

Results for Brc1cc2c(cc1-c1nc3ccccc3s1)OCO2 ?
SENP8 block-1: 6; UBC13 polyUb: -8; Apaf1 inhib: 17; SENP7 inh: 0; SENP6 block: 17; SENP8 block-2: -11

Results for Cn1cccc1CN1CCC[C@]2(N[C@H](c3ccc(C(F)(F)F)cc3)[C@@H]3C(=O)N(Cc4ccccc4)C(=O)[C@@H]32)C1=O ?
SENP8 block-1: 14

What do the screens show for `c1ccc(OCCSc2nc3ccccc3o2)cc1`?
SENP8 block-1: 14; UBC13 polyUb: -4; Apaf1 inhib: 11; SENP7 inh: 5; SENP6 block: -26; SENP8 block-2: -19

Results for O=C(O)c1ccc(-c2ccccc2)[nH]1 ?
SENP8 block-1: 8; UBC13 polyUb: 4; Apaf1 inhib: -1; SENP7 inh: 0; SENP6 block: -9; SENP8 block-2: 2

What do the screens show for `C#CCOCCOCCOCCNc1nc(N2CCN(C(=O)[C@H](CCCCN)n3cc([C@@H](N)CC(N)=O)nn3)CC2)nc(N2CCN(C(=O)[C@H](CCCCN)n3cc([C@@H](N)CC(N)=O)nn3)CC2)n1`?
SENP8 block-1: 18; UBC13 polyUb: 108*; Apaf1 inhib: 55*; SENP7 inh: 2; SENP6 block: -11; SENP8 block-2: -13; Casp3 UBC13 ctr: -2; UBC13 confirm: 111*; Apaf-1 inh conf2: 5; Rh110 interf inh: 3

How did O=C(N/N=C\c1ccc(Sc2ccccn2)o1)c1cccc(F)c1 do in these assays?
SENP8 block-1: -66; UBC13 polyUb: -7; Apaf1 inhib: 6; SENP7 inh: 9; SENP6 block: -8; SENP8 block-2: -6

How did CCN1CCN(c2cc(N3CCN(C(=O)c4ccco4)CC3)c3c4c(onc24)-c2ccccc2C3=O)CC1 do in these assays?
SENP8 block-1: 68*; UBC13 polyUb: -152; Apaf1 inhib: 42*; SENP7 inh: 3; SENP6 block: 10; SENP8 block-2: 3; Apaf-1 inh conf2: 29; Rh110 interf inh: 7

Results for COc1ccc2cc1Oc1ccc(cc1)C[C@H]1c3c(cc4c(c3Oc3cc5c(cc3OC)CCN(C)[C@@H]5C2)OCO4)CCN1C ?
SENP8 block-1: 13; UBC13 polyUb: 25; Apaf1 inhib: 49*; SENP7 inh: -5; SENP6 block: 2; SENP8 block-2: -7; Apaf-1 inh conf2: 18; Rh110 interf inh: -6

How did CN(C)c1cccc2c1c(NS(=O)(=O)c1cn(C)cn1)nn2C do in these assays?
SENP8 block-1: 5; UBC13 polyUb: -21; Apaf1 inhib: 62*; SENP7 inh: 5; SENP6 block: 11; SENP8 block-2: 6; Apaf-1 inh conf2: 17; Rh110 interf inh: -3

Results for CNC[C@@H](CC1CCCCC1)NC[C@H](CC(C)C)NCCc1cccc(C(F)(F)F)c1 ?
SENP8 block-1: 0; UBC13 polyUb: 92*; Apaf1 inhib: 29; SENP7 inh: 5; SENP6 block: -47; SENP8 block-2: -19; Casp3 UBC13 ctr: -1; UBC13 confirm: 80*

Results for COc1ccc(C(CCN2CCCC(C)C2)c2c(OC)cc(OC)c3c(-c4ccccc4)cc(=O)oc23)cc1 (centres undefined) ?
SENP8 block-1: -151; UBC13 polyUb: 59*; Apaf1 inhib: 54*; SENP7 inh: 2; SENP6 block: -8; SENP8 block-2: -8; Casp3 UBC13 ctr: 0; UBC13 confirm: 45*; Apaf-1 inh conf2: 26; Rh110 interf inh: 1

What do the screens show for `CCCCCCCCCCCCCCCC(O)C(N)CO` (centres undefined)?
SENP8 block-1: 13; UBC13 polyUb: 111*; Apaf1 inhib: 80*; SENP7 inh: -10; SENP6 block: -10; SENP8 block-2: -8; Casp3 UBC13 ctr: 2; UBC13 confirm: 101*; Apaf-1 inh conf2: 21; Rh110 interf inh: 13

What do the screens show for `C/C=C(\C)C(=O)NCCN1C2=NC[C@H](Cc3ccc(O)cc3)N2C[C@H]1Cc1ccc(O)cc1`?
SENP8 block-1: 22; UBC13 polyUb: 12; Apaf1 inhib: -6; SENP7 inh: -4; SENP6 block: 2; SENP8 block-2: 1

What do the screens show for `COC(=O)C1=C(C)N(Cc2ccccc2)C(=NCc2ccc(OC)cc2)N[C@H]1c1cccc(F)c1`?
SENP8 block-1: 22; UBC13 polyUb: 74*; Apaf1 inhib: 56*; SENP7 inh: 7; SENP6 block: -4; SENP8 block-2: 3; Casp3 UBC13 ctr: 3; UBC13 confirm: 66*; Apaf-1 inh conf2: 11; Rh110 interf inh: 9

How did Clc1ccc(C=NN2CCCCCC2)cc1Cl do in these assays?
SENP8 block-1: 0

How did O=C(O)c1ccc(/C=N/Nc2ccc(S(=O)(=O)N3CCCC3)cc2[N+](=O)[O-])cc1 do in these assays?
SENP8 block-1: 31; UBC13 polyUb: -66; Apaf1 inhib: -5; SENP7 inh: 6; SENP6 block: -6; SENP8 block-2: -1

How did CCn1c(SCC(=O)NC2=NCCS2)nnc1C(C)NC(=O)c1ccc(Cl)cc1 (centres undefined) do in these assays?
SENP8 block-1: 13; UBC13 polyUb: 1; Apaf1 inhib: -1; SENP7 inh: 3; SENP6 block: 2; SENP8 block-2: 1
